The target in test [1] is T1, Poly [ADP-ribose] polymerase 1 (Homo sapiens, UniProt P09874).
Test [2] deals with A549. The experiment in a line: (§1) Cytotoxicity potentiation of Topotecan in human lung carcinoma A549 cells by the compound as potentiation factor at 50% growth inhibition. Type of test: functional. A digest of the protocol:
(§2)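 Cells were seeded 16–24 h before treatment, then exposed continuously for 5 days to increasing concentrations of temozolomide or topotecan, with or without 0.4 μM PARP-1 inhibitor. Final DMSO was 1%. Relative cell number was measured by SRB assay. Growth IC50 values came from point-to-point analysis of growth curves. PF50 = IC50 of cytotoxic agent alone / IC50 with inhibitor. Data are mean ± SEM of three independent experiments.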

Test [3] relates to A549. As to the kind of experiment: Cytotoxic potentiation of Topotecan (TP) by the compound in human lung carcinoma A549 cell line. Type of test: functional, cell-based. A digest of the protocol: as §2
The test system of test [4] is LoVo. The experiment in a line: Cytotoxic potentiation of Tomozolomide (TM) by the compound in human colorectal carcinoma LoVo cell line. Type of test: functional, cell-based. The essentials: as §2
For test [5], the system named is LoVo. The experiment in a line: Cytotoxic potentiation of Topotecan (TP) by the compound in human colorectal carcinoma LoVo cell line. Type of test: functional, cell-based. The essentials:
as §2

The subject of test [6] is SW-620. As to the kind of experiment: Cytotoxic potentiation of Topotecan (TP) by the compound in human colon carcinoma SW620 cell line. Type of test: functional, cell-based. A digest of the protocol: as §2
The test system of test [7] is SW-620. The experiment in a line: Cytotoxicity potentiation of Topotecan in human lung carcinoma SW620 cell line by the compound as potentiation factor at 50% growth inhibition. Type of test: functional. Particulars: in the assay text read “human colon carcinoma” for “human lung carcinoma”. The essentials: as §2
Test [8] deals with A549. Described as §1. Type of test: functional. The essentials: as §2
The source holds these as a separate data set.

Test [9] concerns the target T1, Poly [ADP-ribose] polymerase 1. The source holds these as a separate data set.
Test [10] relates to LoVo. The experiment in a line: Cytotoxic potentiation of Topotecan (TP) by the compound in (human colorectal cancer LoVo cell line. Type of test: functional, cell-based. The essentials: as §2

For 21 compounds, Ki, PF50 and IC50 results are on record in ChEMBL document CHEMBL1136008, “Novel tricyclic poly(ADP-ribose) polymerase-1 inhibitors with potent anticancer chemopotentiating activity: design, synthesis, and X-ray cocrystal structure” (J Med Chem, 2002).

The structures appear in SMILES notation. pIC50, pKi: −log10 of the molar value. Where only a bound is given, the exact number is not on record here.

T1 sequence (P09874 whole entry): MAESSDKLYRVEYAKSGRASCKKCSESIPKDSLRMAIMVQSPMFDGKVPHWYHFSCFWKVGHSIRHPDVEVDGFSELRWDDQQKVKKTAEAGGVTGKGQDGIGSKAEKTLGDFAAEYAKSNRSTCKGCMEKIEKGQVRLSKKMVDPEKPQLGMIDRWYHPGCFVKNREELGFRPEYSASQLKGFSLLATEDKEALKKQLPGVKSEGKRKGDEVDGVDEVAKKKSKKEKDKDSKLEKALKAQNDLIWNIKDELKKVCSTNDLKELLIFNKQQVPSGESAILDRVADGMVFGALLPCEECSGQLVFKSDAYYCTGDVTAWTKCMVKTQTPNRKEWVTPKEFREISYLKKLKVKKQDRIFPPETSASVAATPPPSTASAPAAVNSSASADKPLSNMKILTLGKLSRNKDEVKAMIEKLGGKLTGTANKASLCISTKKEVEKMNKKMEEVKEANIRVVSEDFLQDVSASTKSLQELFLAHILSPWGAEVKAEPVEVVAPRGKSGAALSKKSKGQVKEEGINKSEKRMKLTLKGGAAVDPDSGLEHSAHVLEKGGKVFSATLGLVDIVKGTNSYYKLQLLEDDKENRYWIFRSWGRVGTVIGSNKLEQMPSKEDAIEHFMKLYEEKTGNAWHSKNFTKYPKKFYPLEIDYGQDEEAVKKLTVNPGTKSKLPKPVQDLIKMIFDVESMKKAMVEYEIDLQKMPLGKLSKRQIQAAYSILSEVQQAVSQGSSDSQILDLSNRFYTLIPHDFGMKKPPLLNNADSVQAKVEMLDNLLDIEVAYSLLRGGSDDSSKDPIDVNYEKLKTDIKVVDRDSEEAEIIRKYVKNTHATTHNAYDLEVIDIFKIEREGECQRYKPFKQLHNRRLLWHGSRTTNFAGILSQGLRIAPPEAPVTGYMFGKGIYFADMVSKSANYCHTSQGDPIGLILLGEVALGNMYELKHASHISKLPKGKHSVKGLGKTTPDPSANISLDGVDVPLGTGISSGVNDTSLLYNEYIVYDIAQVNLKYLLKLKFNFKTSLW

As for `O=C1NCCc2c(O)[nH]c3cccc1c23`, the pKi in test [1] is 6.43.
Same read-out and setting: the figure for `O=C1NCc2c(-c3ccccc3)[nH]c3cccc1c23` is above 8.30.
`COc1ccc(-c2[nH]c3cccc4c3c2CCNC4=O)cc1`: in [1], the pKi was 8.22.
In test [1], `Nc1cccc(-c2[nH]c3cccc4c3c2CCNC4=O)c1` showed a pKi of 8.15.
Turning to `O=C1NCCc2c(-c3ccccc3)[nH]c3cccc1c23`, the PF50 in test [2] came to 1.8.
Consider `COc1[nH]c2cccc3c2c1CCNC3=O`, for which, in [1], the pKi is 8.00.
For `Cn1c(-c2ccccc2)c2c3c(cccc31)C(=O)NCC2`, the PF50 in test [2] amounted to 1.7.
Regarding `O=C1NCCc2c(-c3ccc(Cn4cccc4)cc3)[nH]c3cccc1c23`, the PF50 amounted to 2 in test [2], 1.8 in test [7] and 2 in test [8]. Also, the pIC50 in test [3] is 7.92; in test [4], 4.12; in test [5], 8.19; in [6], 8.74. In addition, the pKi in test [9] is 8.22.
In the case of `O=C1NCCc2c[nH]c3cccc1c23`, the PF50 in [2] is reported as 1.1.
`CN(C)Cc1cccc(-c2[nH]c3cccc4c3c2CNC4=O)c1` gave a pKi in test [1] above 8.30.
For the compound `CN(C)Cc1cccc(-c2[nH]c3cccc4c3c2CCNC4=O)c1`, the PF50 in [2] is reported as 2.1. The compound further gave a pKi in [1] of 8.10.
As to `CN(C)Cc1ccc(-c2[nH]c3cccc4c3c2CNC4=O)cc1`, in test [2], the PF50 stood at 2.2.
`N#Cc1[nH]c2cccc3c2c1CCNC3=O`: the pKi in test [1] is 7.96.
With `CN(C)Cc1ccc(-c2[nH]c3cccc4c3c2CCNC4=O)cc1`, the PF50 in test [2] is listed as 2.4.
For `Cn1nnc2c(C(N)=O)ncn2c1=O` [TEMOZOLOMIDE], the pIC50 in test [10] (in the assay text read “Temozolomide (TM)” for “Topotecan (TP)”) is 3.23.
On to `CN1CCc2c(-c3ccccc3)n(C)c3cccc(c23)C1=O`, for which the PF50 in test [2] was 1.2.
The compound `O=C1NCCc2c(-c3ccc[nH]3)[nH]c3cccc1c23` had a pKi in [1] of 8.10.
Same read-out and setting: the figure for `O=C1NCCc2c(C(c3ccccc3)c3ccccc3)[nH]c3cccc1c23` is 7.64; for `O=C1NCCc2c(-c3cccc(C(F)(F)F)c3)[nH]c3cccc1c23` it is 8.22.
For `CC[C@@]1(O)C(=O)OCc2c1cc1n(c2=O)Cc2cc3c(CN(C)C)c(O)ccc3nc2-1` [TOPOTECAN], the pIC50 is 7.62 in test [3], 7.94 in test [10] and 8.49 in test [6].
For the compound `O=C1NCCc2c(-c3ccc(F)cc3)[nH]c3cccc1c23`, the PF50 in test [2] is 2.3.

The term pKi denotes −log10 of the Ki, conventionally taken in molar units. A word on the pIC50: it is −log10 of the IC50, conventionally taken in molar units.
